Source: PubChem BioAssay
E-sel inducer = induces E-selectin expression in human endothelial cells. AID 686992. 0.37% of 260,000 active. P16581. HUVEC E-selectin immunofluorescence imaging; normalized: neutral wells 0, TNF-alpha wells 100. activation, % at 7.58 µM;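 active = mean E-selectin-positive cell signal at least 10% of the positive control, reached in at least 60% of replicates, without over 20% cell loss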
Target sequence (P16581 whole entry, looked up): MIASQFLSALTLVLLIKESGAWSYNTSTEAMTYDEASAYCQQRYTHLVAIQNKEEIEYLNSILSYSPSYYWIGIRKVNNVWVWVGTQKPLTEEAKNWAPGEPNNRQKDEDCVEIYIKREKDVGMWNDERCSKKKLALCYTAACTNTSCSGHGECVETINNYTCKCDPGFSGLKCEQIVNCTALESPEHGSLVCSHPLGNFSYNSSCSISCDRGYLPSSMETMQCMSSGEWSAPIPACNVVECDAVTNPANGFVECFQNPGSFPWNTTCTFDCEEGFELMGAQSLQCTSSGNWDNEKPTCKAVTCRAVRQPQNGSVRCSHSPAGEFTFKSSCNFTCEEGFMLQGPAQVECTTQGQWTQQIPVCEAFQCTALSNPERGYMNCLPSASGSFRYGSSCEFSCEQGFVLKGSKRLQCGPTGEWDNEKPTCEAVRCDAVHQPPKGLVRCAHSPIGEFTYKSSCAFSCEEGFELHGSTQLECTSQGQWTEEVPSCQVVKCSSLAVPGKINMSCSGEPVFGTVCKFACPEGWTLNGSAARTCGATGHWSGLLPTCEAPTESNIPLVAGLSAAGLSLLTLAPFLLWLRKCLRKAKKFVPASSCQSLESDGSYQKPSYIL
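material = human umbilical vein endothelial cells (HUVEC), E-selectin induction | quantity = 3,000 cells/well | medium = EGM-2 growth medium on 0.1% gelatin-coated wells | technique = immunofluorescence imaging | read-out basis = % PE-positive cells | control set = TNF-alpha positive control, DMSO neutral control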
C2C12 statin = suppression of simvastatin myotoxicity | C2C12 myotubes + simvastatin, ATP luminescence, 48 h; scaled: DMSO 0, geranylgeraniol control 100 | rescue of ATP level, % at 7.49 µM | 0.78% of 330,000 active;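 active = mean ATP rescue above about 67%, or every replicate alone reaching that limit, limit read from the data, passing the limit was not always enough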;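 also: myotubes were challenged with 10 µM simvastatin during compound exposure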
DENV2 CPE rescue = inhibitors of DENV2 cytopathic effect | 1.7% of 350,000 active | CPE inhibition, % at 9.99 µM | DENV2-infected cells, cytopathic effect rescue, plate reader; in the data active = CPE inhibition above about 20%, passing the limit was not always enough; tested in BHK-21 cells;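 also: 0% = median of neutral control wells and 100% = median of positive control wells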
The depositor's hits bear a star; ? = inconclusive; . = no result shown. The list is not random: actives were taken first. Their share in the collection is about 2.2%.

SMILES | E-sel inducer | C2C12 statin | DENV2 CPE rescue
C[C@H]1CN([C@@H](C)CO)S(=O)(=O)c2ccc(C#CC3CCCC3)cc2O[C@H]1CN(C)C(=O)Cc1ccccc1 | -0.3 | 22.8 | -1.6
N#Cc1ccc(-c2nc3ccc(Br)cn3c2Cc2ccccc2C(F)(F)F)cc1 | -0.2 | -10.4 | 4.8
Cc1noc(C)c1NC(=O)Nc1ccc2c(c1)C(=O)N([C@@H](C)CO)C[C@H](C)[C@H](CN(C)Cc1ccccc1)OCCCC[C@@H](C)O2 | -0.1 | . | -1.6
CC(=O)N[C@H]1C=C[C@@H](CC(=O)NCc2ccc(Cl)cc2)O[C@@H]1CO | -0.4 | -4.4 | 1.4
C[C@@H]1CN([C@H](C)CO)C(=O)c2c(c3ccccc3n2C)-c2ccccc2CO[C@@H]1CN(C)Cc1cccc(C(=O)O)c1 | -0.4 | -11.3 | 4.8
C[C@H]1CN([C@@H](C)CO)C(=O)c2cccc(NC(=O)c3nc4ccccc4s3)c2O[C@@H]1CN(C)Cc1ccc(C(F)(F)F)cc1 | 48.3* | 9.4 | -0.9
N#C[C@H]1[C@H](c2ccccc2-c2cccc(F)c2)[C@@H](CO)N1C(=O)C1CCOCC1 | 0.2 | . | -5.2
COc1ccc(C#Cc2cnc3c(c2)C(=O)N([C@H](C)CO)C[C@H](C)[C@H](CN(C)Cc2cccc(C(F)(F)F)c2)O3)cc1OC | -0.3 | 151.9* | 17.5
Cc1noc(C)c1S(=O)(=O)Nc1ccc2c(c1)C(=O)N([C@@H](C)CO)C[C@@H](C)[C@H](CN(C)Cc1ccncc1)OCCCC[C@H](C)O2 | 0.5 | . | 7.1
Cc1nc(/N=C\c2ccc(N(C)C)cc2)sc1C | 0.0 | -4.2 | 32.6*
O=C(NCC(F)(F)F)[C@H]1[C@H](CO)[C@H]2Cn3c(cccc3=O)[C@@H]1N2CC1CCCC1 | -0.1 | . | 1.9
COc1ccccc1CN1[C@@H](CO)[C@@H]2c3ccccc3N(C(=O)c3ccc(F)cc3)C[C@@H]21 | -0.6 | 29.0 | -9.2
COc1cccc(NC(=O)CN(C)C(=O)CSc2nc3ccccc3s2)c1 | 1.1 | . | .
COCC(=O)N1CC(=O)N2[C@H](C1)[C@@H](c1ccc(C#CCc3ccccc3)cc1)[C@@H]2CO | -0.4 | . | ?
Cc1cc(NC(=O)COC(=O)C2CCN(C(=O)c3ccc(Cl)cc3)CC2)no1 | . | 111.1* | .
CCOC(=O)c1ccc(NC(=O)CSc2n[nH]c(-c3ccncc3)n2)cc1 | . | 13.1 | .
C[C@@H]1CN([C@@H](C)CO)C(=O)c2cc(NC(=O)C3CC3)ccc2O[C@H]1CN(C)Cc1ccc(Oc2ccccc2)cc1 | . | -14.8 | 33.0*
COc1ccc2c3c([nH]c2c1)[C@@H](CO)N(C(=O)c1ccccn1)CC31CN(C(=O)C2CCCC2)C1 | -0.2 | . | 24.4*
COc1ccc(CN(C)C[C@H]2Oc3c(NC(=O)c4nc5ccccc5s4)cccc3C(=O)N([C@@H](C)CO)C[C@@H]2C)cc1 | 0.2 | 27.1 | -1.3
CC(=O)C1=C(C)NC(SCC(N)=O)=C(C#N)C1c1ccco1 (configuration not stated) | -0.1 | 11.4 | 8.8
COc1ccc2c(OC)cc(-c3ccccc3)nc2c1 | . | -6.5 | .
O=C(c1ccccc1)N1[C@H](CO)[C@H](c2ccccc2)C12CN(CCC(F)(F)F)C2 | 0.0 | . | 20.1*
O=C(Nc1ccccc1F)N[C@@H]1CC[C@@H](CCNS(=O)(=O)c2ccc(F)cc2)O[C@H]1CO | 0.7 | -12.2 | 1.1
O=C(C[C@@H]1CC[C@H](NC(=O)C2CCC2)[C@H](CO)O1)NCc1ccccc1Cl | 1.0 | -4.9 | -4.0
CC(NC(=O)CN1CCCC1)c1ccccc1 (configuration not stated) | . | 1.7 | 23.6*
SMILES | E-sel inducer | C2C12 statin | DENV2 CPE rescue
Cc1cc(NC(=O)c2noc3c2CCc2ccccc2-3)no1 | 0.1 | -9.3 | 3.2
FC(F)(F)c1nnc(-c2ccccc2)nc1N1CCOCC1 | . | 7.0 | .
CC1CN(CCOc2cccc(Oc3ccccc3)c2)CC(C)O1 (configuration not stated) | . | 3.2 | -3.8
O=C(CN1CCOCC1)N[C@H]1CC[C@@H](CCn2cc(C3CCCCC3)nn2)O[C@H]1CO | -0.3 | -1.9 | 5.7
COc1ccc(CN(C)C[C@@H]2Oc3ccc(NC(=O)Nc4ccc(C(F)(F)F)cc4)cc3C(=O)N([C@@H](C)CO)C[C@H]2C)cc1 | -0.1 | -58.2 | 43.6*
C[C@@H]1CN([C@H](C)CO)C(=O)c2cc(C#Cc3cccnc3)cnc2O[C@@H]1CN(C)Cc1cccnc1 | 0.1 | 6.0 | 0.0
O=C(Nc1nccs1)[C@@H]1[C@@H](CO)[C@@H]2Cn3c(cccc3=O)[C@@H]2N1C(=O)C1CCCCC1 | -0.2 | 23.6 | 2.3
N#Cc1ccc(-c2ccc([C@H]3[C@@H](CO)N4CCCCN(S(=O)(=O)c5ccccc5)C[C@@H]34)cc2)cc1 | 0.6 | . | 45.7*
NC(=O)C(CC(=O)O)NC(=O)[C@@H]1CCCNc2c(I)cc([N+](=O)[O-])cc2C(=O)N[C@@H](CO)C(=O)N[C@@H](Cc2ccc(O)cc2)C(=O)N1 (some centres not stated) | . | 159.4* | .
CC(=O)Nc1ccc(C(=O)Nc2nc(-c3ccccn3)cs2)cc1 | . | . | 1.6
CNC[C@@H]1OCCCC[C@H](C)Oc2ccc(NS(=O)(=O)c3c(C)noc3C)cc2C(=O)N([C@@H](C)CO)C[C@H]1C | -0.1 | . | 122.5*
COC(=O)C1=C(C)N(Cc2ccc(Cl)cc2)C(=S)NC1c1ccc(F)cc1 (configuration not stated) | 0.2 | . | 9.8
Cc1cc(NS(=O)(=O)c2ccc(Cl)cc2)nn1CC(=O)NCc1ccco1 | . | 97.8* | .
CC(C)NC(=O)NC[C@@H]1[C@H](c2ccccc2)[C@H](CO)N1C(=O)c1ccccc1 | 0.0 | 4.2 | -5.6
COc1ccc(-c2ccccc2[C@H]2[C@@H](C#N)N(C(=O)NC3CCCC3)[C@H]2CO)cc1 | 0.1 | . | ?
Brc1ccc(-c2nnc(-c3cccnc3)o2)cc1 | 1.9 | . | 81.6*
C[C@@H]1CN([C@@H](C)CO)C(=O)c2cc(NC(=O)CCC(F)(F)F)ccc2O[C@@H]1CN(C)Cc1ccccc1 | 0.3 | 4.4 | 19.6
CNC(=O)C[C@H]1CC[C@H]2[C@H](COc3ccc(NC(=O)c4ccccc4OC)cc3C(=O)N2C)O1 | 0.0 | -23.4 | .
O=C(CCc1c[nH]c2ccccc12)OCc1cccc([N+](=O)[O-])c1 | 0.2 | -6.3 | 26.9*
C[C@H](O)C#Cc1ccc2c(c1)O[C@@H](CN(C)CC1CCCC1)[C@H](C)CN([C@H](C)CO)S2(=O)=O | 0.2 | -152.1 | -10.9
CC12COC3(C(=O)Nc4nccs4)CC1CCC32C (configuration not stated) | . | -6.7 | .
